# Bioassay records: PubChem BioAssay, Broad Institute
# This is a sample that favours compounds with a hit; in the whole collection about 2.1% have one here.
# PAX8 reporter: inhibitors of PAX8 transcriptional activity in RMG-I cells | AID 652154 | inhibition, % at 12.6 µM | RMG-I TPO-luciferase reporter, SteadyGlo, 24 h | 360,000 tested, 1.2% active;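 active = mean replicate inhibition at least 60% with every replicate also reaching 60%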;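 also: luciferase light reporting Pax8 driven TPO promoter activity; plate controls were median of neutral control wells for no effect and mitoxantrone controls for full effect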
# aSyn UTR inh: MLPCN primary screen, SNCA 5' untranslated region; alpha-synuclein 5'UTR reporter, inhibitor activity; AID 1813; inhibition, % (tested at 7.5 µM); 300,000 tested, 0.82% active; in the data active = inhibition above about 60%;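 also: H4 neuroglioblastoma cells stably carrying SNCA 5'UTR luciferase fusion; 0% = DMSO wells and 100% = positive control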
# Shn3 inh set2: reduces Shn3 3'UTR luciferase signal in osteoblasts. Clone20 osteoblast Shn3 3'UTR firefly luciferase, 24 h. inhibition, % at 12.5 µM. 360,000 tested, 0.52% active;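 active = mean inhibition of at least 75% with every replicate also reaching 75%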;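 also: 0% = median of neutral control wells and 100% = pilot-screen positive control compound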
# EWS-Fli inh: inhibitors of EWS/Fli oncoprotein transcriptional activity; A673 NR0B1-luciferase reporter, viability-normalised; 350,000 tested, 0.67% active; inhibition, % at 12.6 µM;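 active = mean inhibition of at least 50% after viability correction, with every replicate also passing that limit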;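 also: firefly luciferase signal divided by Alamar Blue viability fluorescence both relative to DMSO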
# LMP1 NFkB inh: reduces LMP1-driven NF-kappaB luciferase signal; 350,000 tested, 0.69% active; inhibition, % at 12.5 µM; LMP1-induced NF-kappaB luciferase reporter cells, luminescence; in the data active = inhibition above about 41%;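 also: 0% = neutral control wells and 100% = reference inhibitor control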
# FN deposition inh: fibronectin deposition inhibition; AH1F fibroblasts, Alexa488-fibronectin deposition fluorescence, overnight; inhibition, % at 12.6 µM; 350,000 tested, 0.086% active; AID 743247;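 active = mean inhibition across replicates of 30% or more, regardless of how many single replicates reach that level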;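 also: positive control wells lacked labelled fibronectin entirely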
#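 Material: AH1F fibroblast monolayer depositing Alexa488-labelled fibronectin into matrix | Input: 10000 AH1F cells/well | Medium: DMEM plus 2% serum, read in PBS | Reagent: Alexa488-fibronectin, 24 nM final in well | Compound dosing: One dose per compound, pinned | Schedule: 1 h adhesion, overnight exposure | Measured by: Fluorescence at 485 nm excitation, 525 nm emission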
# Active calls of the source: *; · = no result shown.
SMILES,PAX8 reporter,aSyn UTR inh,Shn3 inh set2,EWS-Fli inh,LMP1 NFkB inh,FN deposition inh
CC(O)CNc1ncnc2nc[nH]c12 (stereo unspecified),-4,17,-3,·,-5,15
Cc1ccc(-c2cc3c(nn2)-c2ccccc2C3=O)cc1,79*,86*,80,84*,65*,0
COc1ccc(NC(=O)N[C@@H]2CC[C@H](CC(=O)NC3CCCCC3)O[C@H]2CO)cc1,9,·,·,-2,·,4
CC(/C=N/NC(=O)c1cc(-c2ccc(Cl)cc2)nc2ccccc12)=C\c1ccco1,87*,85*,2,·,-2,-12
Cc1ccc(N2C(=O)c3cccc4c(N5CCN(C)CC5)ccc(c34)C2=O)c2cccnc12,·,-23,·,·,·,·
CSc1ccc(S(=O)(=O)N2c3ccccc3CC2C)cc1 (stereo unspecified),44,-56,9,51*,-16,12
CC(C)CC#Cc1ccc2c(c1)O[C@@H](CN(C)C(=O)C1CC1)[C@H](C)CN([C@@H](C)CO)S2(=O)=O,·,·,·,8,·,15
Cc1ccc(O)c(NC2=C(Cl)C(=O)N(Cc3ccccc3)C2=O)c1,31,-22,-6,10,-8,-7
CC(O)CC(=O)OC[C@]12CC[C@H]3[C@@](C)(CC[C@H]4C(C)(C)CCC[C@]34C)[C@@H]1CC(C1=CC(=O)OC1O)O2 (stereo partly specified),·,·,93*,59*,·,·
C/C(=N\NC(=O)COc1ccccc1-c1ccccc1)c1ccccn1,81*,114*,98*,0,41*,-3
Cc1noc(C)c1NC(=O)Nc1ccc2c(c1)CC(=O)N([C@H](C)CO)C[C@H](C)[C@H](CN(C)S(=O)(=O)c1ccc(Cl)cc1)O2,13,·,·,-4,·,·
Cc1ccc(S(=O)(=O)n2ccc3cccnc32)cc1,18,-2,-9,·,-10,0
CCCNC(=O)c1nnsc1S(=O)c1ccc(Cl)cc1 (stereo unspecified),79*,-54,96*,41,2,·
COC(=O)CCC(=O)OC1(C)C(=O)C=C2C=C(C3CC3)N(CC3CC3)C=C2C1=O (stereo unspecified),-4,14,-14,4,50*,-4
Cc1cccc(-n2ncc3c(N4CCCC4)ncnc32)c1,·,29,11,·,7,-6
C[C@@H]1CN([C@@H](C)CO)C(=O)c2c(c3ccccc3n2C)-c2ccccc2CO[C@H]1CN(C)S(=O)(=O)c1cccc(F)c1,87*,·,·,1,·,7
COc1ccc(CCNC(=O)C2CCN(Cc3nc(-c4ccccc4F)oc3C)CC2)cc1OC,·,8,11,·,-4,34*
O=C1CN(S(=O)(=O)Cc2ccccc2)C[C@@H]2[C@@H](c3ccc(C#Cc4ccc(F)cc4)cc3)[C@H](CO)N12,53,·,·,-6,·,·
C[C@@H]1CN([C@@H](C)CO)C(=O)c2cc(C#CCC3CCCC3)cnc2O[C@@H]1CN(C)S(=O)(=O)c1cccs1,19,·,·,-15,·,·
Cc1ccc(C2Cc3cc(O)c(O)cc3CN2)cc1 (stereo unspecified),40,89*,21,34,·,6
Cc1ccc(C2(C)NC(=O)N(CC(=O)Nc3nc(-c4ccccn4)cs3)C2=O)cc1 (stereo unspecified),16,80*,63,16,24,13
COc1ccc(-c2nc3ccccc3s2)cc1,3,·,25,79*,34,-13
CCC(C)Nc1nc(N)c([N+](=O)[O-])c(NCc2ccccc2)n1 (stereo unspecified),12,65*,1,-14,-11,16
O=C(N[C@@H](Cc1ccccc1)C(=O)CCl)OCc1ccccc1,50,·,17,22,56*,5
C[C@H](CO)N1C[C@H](C)[C@H](CN(C)Cc2ccccc2)OCc2ccccc2-c2ccccc2C1=O,·,·,·,70*,·,9
C[C@H](CO)N1C[C@H](C)[C@@H](CN(C)C(=O)Nc2ccc(C(F)(F)F)cc2)OCCCC[C@H](C)Oc2ccc(NC(=O)C3CCCCC3)cc2C1=O,26,·,·,-3,·,·
CC(Sc1ncnc2ccccc12)C(=O)Nc1ccc2c(c1)OCCO2 (stereo unspecified),63*,-19,29,·,3,1
COc1ccc(-c2nnc(NC(=O)c3ccc(S(=O)(=O)N4CCc5ccccc5C4)cc3)o2)cc1,·,73*,-12,·,27,·
